These results are taken from ChEMBL document CHEMBL1124509, “Synthesis, cytotoxicity, and antiviral activity of certain 7-[(2-hydroxyethoxy)methyl]pyrrolo[2,3-d]pyrimidine nucleosides related to toyocamycin and sangivamycin” (J Med Chem, 1989).

The species named for one experiment is Homo sapiens. Description: Cytotoxicity against Normal human diploid cells (human foreskin fibroblasts cells). As to conditions: Fibroblast.
Experiment [1] can be described thus: Cytotoxicity against Monkey kidney cells(BSC-1 cells). The experiment is classed as cell-based. The following applies: Cercopithecidae.
Experiment [2] is described as follows: Cytotoxicity against human neoplastic cell line (KB). In kind it is cell-based. In outline: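 KB cells (MEM with Hank's salts, 5% FBS) exposed to compound; incorporation of radioactive precursors, including [3H]dThd, into DNA, RNA and protein measured. An IC50 for each was obtained by regression on log concentration, and the three IC50s were averaged. Averages of two to four experiments.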

For another experiment, the system named is Human alphaherpesvirus 1. Description: Antiviral activity was determined against Herpes simplex virus type 1 by Plaque-reduction assay. In kind it is functional, organism-based. The method, boiled down:
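BSC-1 monolayers (MEM with Earle's salts, 10% FBS) infected with HSV-1 strain S-148, about 100 PFU per 0.2 mL; compound dissolved in overlay medium; plaques counted. IC50 by regression of percent inhibition on log concentration. Acyclovir or ganciclovir positive control, with sets rejected beyond 1.5 SD of control mean.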

In another experiment the test system is Human betaherpesvirus 5. The experiment can be described thus: Antiviral activity against Human cytomegalovirus in a plaque-reduction assay. The experiment is classed as functional, organism-based. The method, boiled down: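 HFF monolayers (MEM with Earle's salts, 10% FBS) infected with plaque-purified Towne strain HCMV, about 50 PFU per 0.2 mL inoculum; compound dissolved in overlay medium; plaques counted. IC50 from linear regression of percent inhibition against log concentration. Ganciclovir or acyclovir positive control run; sets rejected if control deviated >1.5 SD from its mean.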
A general note: In a plaque reduction assay, fewer plaques than in the control indicate reduced infectivity or spread.

In experiment [3] the test system is L1210. Description: Antiproliferative testing in vitro and its ability to inhibit the growth of L1210 murine leukemia cells determined at a concentration of 10 uM. Also noted: scale not given: the % may be the effect or the level left.
Experiment [4] deals with L1210. The experiment can be described thus: Antiproliferative testing in vitro and its ability to inhibit the growth of L1210 murine leukemia cells determined at a concentration of 100 uM. The experiment is classed as functional, Mus musculus. In outline:
(§1)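 L1210 mouse leukemia cells grown in static suspension culture in Fischer's medium for 3 days with test compound. Growth rate was taken as the slope of semilog cell number versus time, expressed as control doubling time as percent of treated doubling time, i.e. treated growth relative to control.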

Experiment [5] deals with L1210. The experiment can be described thus: Antiproliferative testing in vitro and its ability to inhibit the growth of L1210 murine leukemia cells determined at a concentration of 10 uM. The experiment is classed as functional, Mus musculus. Also noted: scale not given: the % may be the effect or the level left. In outline: as §1

Bounds are passed on as bounds.

In the case of `Nc1ncnc2c1ccn2COCCO`, the 50% inhibitory concentration (IC50) in the experiment listed under Homo sapiens was > 100 µM; in experiment [1] it was > 100 µM; in experiment [2], > 320 µM; in the experiment with Human alphaherpesvirus 1, > 100 µM; with Human betaherpesvirus 5, > 100 µM.

Regarding `NC(=S)c1cn(COCCO)c2ncnc(N)c12`, the IC50 is 100 µM in the experiment listed under Homo sapiens; > 100 µM in experiment [1]; > 100 µM in experiment [2]; > 100 µM in the experiment on Human alphaherpesvirus 1; 11 µM in the experiment with Human betaherpesvirus 5. This compound also returned a Control with L1210 [3] of 93%.

With `NNC(=O)c1cn(COCCO)c2ncnc(N)c12`, the IC50 (in the experiment listed under Homo sapiens; in experiment [1]; with Human alphaherpesvirus 1; in the experiment on Human betaherpesvirus 5) was > 100 µM throughout. Moreover, in the experiment with L1210 [4], the “Growth rate, % of control” value is 92%.

`COC(=N)c1cn(COCCO)c2ncnc(N)c12`: the IC50 (in the experiment filed under Homo sapiens; in experiment [1]; in the experiment with Human alphaherpesvirus 1; with Human betaherpesvirus 5) was > 100 µM in each case. In the experiment with L1210 [5], the Control is 108%.

In the case of `NC(=NO)c1cn(COCCO)c2ncnc(N)c12`, the half-inhibitory concentration (IC50) (in the experiment listed under Homo sapiens; in experiment [1]; in the experiment on Human alphaherpesvirus 1; with Human betaherpesvirus 5) was > 100 µM in each case. For the same compound, the “Growth rate, % of control” value with L1210 [4] is reported as 89%.

As to `N#Cc1cn(COCCO)c2ncnc(N)c12`, the concentration for half-maximal inhibition (IC50) in the experiment listed under Homo sapiens is > 100 µM; in experiment [1], > 320 µM; in experiment [2], > 100 µM; with Human alphaherpesvirus 1 it was > 320 µM; with Human betaherpesvirus 5 it was > 100 µM. This compound returned a Growth rate, % of control in the experiment with L1210 [4] of 100%.

As to `N#Cc1cnc2n(COCCO)cnc(N)c1-2`, the IC50 in the experiment filed under Homo sapiens is > 320 µM; in experiment [1], > 100 µM; in the experiment on Human alphaherpesvirus 1 it was > 100 µM; in the experiment with Human betaherpesvirus 5 it was > 320 µM.

As to `NC(=O)c1cn(COCCO)c2ncnc(N)c12`, the IC50 in the experiment filed under Homo sapiens was > 320 µM; in experiment [1], > 100 µM; in experiment [2] it was > 100 µM; in the experiment on Human alphaherpesvirus 1 it was > 100 µM; in the experiment on Human betaherpesvirus 5, > 320 µM. Besides, in the experiment with L1210 [4], the “Growth rate, % of control” value worked out at 100%.

`CC(=O)OCCOCn1cc(C#N)c2c(N)ncnc21`: the 50% inhibitory concentration (IC50) (in the experiment filed under Homo sapiens; in experiment [1]; with Human alphaherpesvirus 1; in the experiment on Human betaherpesvirus 5) was > 100 µM throughout.

On to `Nc1nc2c(ncn2COCCO)c(=O)[nH]1` [ACYCLOVIR], for which the IC50 in the experiment listed under Homo sapiens was > 100 µM; in experiment [1], > 100 µM; in experiment [2], > 100 µM; in the experiment with Human alphaherpesvirus 1, 3.9 µM.

As for `Nc1nc2c(ncn2COC(CO)CO)c(=O)[nH]1` [GANCICLOVIR], the IC50 in the experiment listed under Homo sapiens was > 100 µM; in experiment [1], > 100 µM; in experiment [2], 1000 µM; in the experiment on Human alphaherpesvirus 1 it was 2.3 µM; in the experiment with Human betaherpesvirus 5 it was 7.9 µM.

For orientation: IC50 means the point on the concentration scale where inhibition reaches its midpoint.
